Results: ChEMBL document CHEMBL5303300, “EUbOPEN Chemogenomics Library - Multiplex” (2023)
Values joined by “and” are separate entries in the source; they are usually repeats but may differ in a detail not shown here. Equal entries are not always repeated.

Experiments:
Format in all cases: toxicity, cell-based
HEK-293T = test: Multiplex assay against HEK293T; conditions: human, number of replicates 2
Summary of the method: (§1)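 Values for tubulin, mitochondrial-mass and membrane-permeability phenotypes are per cents of cells with healthy nuclei. These cells were identified by CellPathfinder machine-learning gating of live cells that had been stained at seeding with Hoechst33342, BioTracker Green Microtubule Cytoskeleton Dye, MitoTracker Red and Annexin V Alexa Fluor 680 and imaged on a CQ1 microscope at 37°C and 5% CO2 after compound addition. The gating first set Hoechst high-intensity objects apart from normal cells, then split normal cells into healthy, pyknosed or fragmented nuclei, and pyknosed cells into mitotic or apoptotic.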

Fibroblast = test: Multiplex assay against human fibroblast; conditions: number of replicates 2; summary of the method: as §1
U2OS = test: Multiplex assay against U2OS; conditions: human, number of replicates 2; summary of the method: as §1
[1] = 12 h, 1 µM, compound concentration 1 uM
[2] = 12 h, 10 µM, compound concentration 10 uM
[3] = 24 h, 1 µM, compound concentration 1 uM
[4] = 24 h, 10 µM, compound concentration 10 uM
[5] = 48 h, 1 µM, compound concentration 1 uM
[6] = 48 h, 10 µM, compound concentration 10 uM

COc1cc(Nc2cnc(C#N)c(O[C@H](C)CN(C)C)n2)ncc1-c1cnn(C)c1
Population Apoptotic (%) (HEK-293T; [1]): 43% and 40%
Population Fragmented Nuclei (%) (HEK-293T; [1]): 3%
Population Healthy Nuclei (%) (HEK-293T; [1]): 78% and 82%
Population Hoechst High Intensity Objects (%) (HEK-293T; [1]): 4% and 7%
Population Membrane Permeable-Phenotype (%) (HEK-293T; [1]): 5% and 3%
Population Mitochondria Different-Phenotype (%) (HEK-293T; [1]): 19% and 14%
Population Mitotic Cells (%) (HEK-293T; [1]): 56% and 59%
Population Normal (%) (HEK-293T; [1]): 95% and 92%
Population Pyknosed Nuclei (%) (HEK-293T; [1]): 18% and 14%
Population Tubulin-Different-Phenotype (%) (HEK-293T; [1]): 54% and 50%
Total Cell Count (HEK-293T; [1]): 593 and 622
Population Apoptotic (%) (HEK-293T; [2]): 59% and 57%
Population Fragmented Nuclei (%) (HEK-293T; [2]): 2%
Population Healthy Nuclei (%) (HEK-293T; [2]): 62% and 75%
Population Hoechst High Intensity Objects (%) (HEK-293T; [2]): 6% and 4%
Population Membrane Permeable-Phenotype (%) (HEK-293T; [2]): 5% and 3%
Population Mitochondria Different-Phenotype (%) (HEK-293T; [2]): 45% and 52%
Population Mitotic Cells (%) (HEK-293T; [2]): 40% and 43%
Population Normal (%) (HEK-293T; [2]): 93% and 95%
Population Pyknosed Nuclei (%) (HEK-293T; [2]): 35% and 21%
Population Tubulin-Different-Phenotype (%) (HEK-293T; [2]): 87% and 90%
Total Cell Count (HEK-293T; [2]): 383 and 486
Population Apoptotic (%) (HEK-293T; [3]): 28% and 26%
Population Fragmented Nuclei (%) (HEK-293T; [3]): 5%
Population Healthy Nuclei (%) (HEK-293T; [3]): 84% and 80%
Population Hoechst High Intensity Objects (%) (HEK-293T; [3]): 8% and 7%
Population Membrane Permeable-Phenotype (%) (HEK-293T; [3]): 4%
Population Mitochondria Different-Phenotype (%) (HEK-293T; [3]): 11% and 14%
Population Mitotic Cells (%) (HEK-293T; [3]): 71% and 73%
Population Normal (%) (HEK-293T; [3]): 91% and 92%
Population Pyknosed Nuclei (%) (HEK-293T; [3]): 9% and 13%
Population Tubulin-Different-Phenotype (%) (HEK-293T; [3]): 46% and 41%
Total Cell Count (HEK-293T; [3]): 801 and 735
Population Apoptotic (%) (HEK-293T; [4]): 63% and 69%
Population Fragmented Nuclei (%) (HEK-293T; [4]): 2% and 3%
Population Healthy Nuclei (%) (HEK-293T; [4]): 76% and 78%
Population Hoechst High Intensity Objects (%) (HEK-293T; [4]): 9% and 10%
Population Membrane Permeable-Phenotype (%) (HEK-293T; [4]): 3% and 4%
Population Mitochondria Different-Phenotype (%) (HEK-293T; [4]): 47% and 42%
Population Mitotic Cells (%) (HEK-293T; [4]): 36% and 30%
Population Normal (%) (HEK-293T; [4]): 90% and 89%
Population Pyknosed Nuclei (%) (HEK-293T; [4]): 20% and 18%
Population Tubulin-Different-Phenotype (%) (HEK-293T; [4]): 85% and 82%
Total Cell Count (HEK-293T; [4]): 524 and 415
Population Apoptotic (%) (HEK-293T; [5]): 31% and 47%
Population Fragmented Nuclei (%) (HEK-293T; [5]): 9% and 7%
Population Healthy Nuclei (%) (HEK-293T; [5]): 79% and 80%
Population Hoechst High Intensity Objects (%) (HEK-293T; [5]): 9% and 8%
Population Membrane Permeable-Phenotype (%) (HEK-293T; [5]): 6% and 8%
Population Mitochondria Different-Phenotype (%) (HEK-293T; [5]): 8% and 11%
Population Mitotic Cells (%) (HEK-293T; [5]): 68% and 52%
Population Normal (%) (HEK-293T; [5]): 90% and 91%
Population Pyknosed Nuclei (%) (HEK-293T; [5]): 10% and 12%
Population Tubulin-Different-Phenotype (%) (HEK-293T; [5]): 39% and 46%
Total Cell Count (HEK-293T; [5]): 1105 and 1012
Population Apoptotic (%) (HEK-293T; [6]): 71% and 67%
Population Fragmented Nuclei (%) (HEK-293T; [6]): 3%
Population Healthy Nuclei (%) (HEK-293T; [6]): 44% and 52%
Population Hoechst High Intensity Objects (%) (HEK-293T; [6]): 12% and 11%
Population Membrane Permeable-Phenotype (%) (HEK-293T; [6]): 4%
Population Mitochondria Different-Phenotype (%) (HEK-293T; [6]): 69% and 77%
Population Mitotic Cells (%) (HEK-293T; [6]): 28% and 32%
Population Normal (%) (HEK-293T; [6]): 87% and 88%
Population Pyknosed Nuclei (%) (HEK-293T; [6]): 52% and 43%
Population Tubulin-Different-Phenotype (%) (HEK-293T; [6]): 81% and 89%
Total Cell Count (HEK-293T; [6]): 374 and 473
Population Apoptotic (%) (Fibroblast; [1]): 37% and 47%
Population Fragmented Nuclei (%) (Fibroblast; [1]): 12% and 13%
Population Healthy Nuclei (%) (Fibroblast; [1]): 67% and 77%
Population Hoechst High Intensity Objects (%) (Fibroblast; [1]): 0%
Population Membrane Permeable-Phenotype (%) (Fibroblast; [1]): 3% and 2%
Population Mitochondria Different-Phenotype (%) (Fibroblast; [1]): 1%
Population Mitotic Cells (%) (Fibroblast; [1]): 62% and 52%
Population Normal (%) (Fibroblast; [1]): 100%
Population Pyknosed Nuclei (%) (Fibroblast; [1]): 20% and 9%
Population Tubulin-Different-Phenotype (%) (Fibroblast; [1]): 11% and 3%
Total Cell Count (Fibroblast; [1]): 185 and 222
Population Apoptotic (%) (Fibroblast; [2]): 37% and 41%
Population Fragmented Nuclei (%) (Fibroblast; [2]): 24% and 26%
Population Healthy Nuclei (%) (Fibroblast; [2]): 69% and 64%
Population Hoechst High Intensity Objects (%) (Fibroblast; [2]): 0%
Population Membrane Permeable-Phenotype (%) (Fibroblast; [2]): 2% and 4%
Population Mitochondria Different-Phenotype (%) (Fibroblast; [2]): 0%
Population Mitotic Cells (%) (Fibroblast; [2]): 62% and 58%
Population Normal (%) (Fibroblast; [2]): 99% and 100%
Population Pyknosed Nuclei (%) (Fibroblast; [2]): 5% and 8%
Population Tubulin-Different-Phenotype (%) (Fibroblast; [2]): 26% and 17%
Total Cell Count (Fibroblast; [2]): 300 and 346
Population Apoptotic (%) (Fibroblast; [3]): 50% and 40%
Population Fragmented Nuclei (%) (Fibroblast; [3]): 9% and 11%
Population Healthy Nuclei (%) (Fibroblast; [3]): 80% and 78%
Population Hoechst High Intensity Objects (%) (Fibroblast; [3]): 0%
Population Membrane Permeable-Phenotype (%) (Fibroblast; [3]): 2% and 3%
Population Mitochondria Different-Phenotype (%) (Fibroblast; [3]): 2% and 1%
Population Mitotic Cells (%) (Fibroblast; [3]): 50% and 60%
Population Normal (%) (Fibroblast; [3]): 100%
Population Pyknosed Nuclei (%) (Fibroblast; [3]): 9%
Population Tubulin-Different-Phenotype (%) (Fibroblast; [3]): 13% and 5%
Total Cell Count (Fibroblast; [3]): 168 and 206
Population Apoptotic (%) (Fibroblast; [4]): 61% and 70%
Population Fragmented Nuclei (%) (Fibroblast; [4]): 28% and 29%
Population Healthy Nuclei (%) (Fibroblast; [4]): 67% and 65%
Population Hoechst High Intensity Objects (%) (Fibroblast; [4]): 1% and 0%
Population Membrane Permeable-Phenotype (%) (Fibroblast; [4]): 3% and 0%
Population Mitochondria Different-Phenotype (%) (Fibroblast; [4]): 1% and 0%
Population Mitotic Cells (%) (Fibroblast; [4]): 38% and 30%
Population Normal (%) (Fibroblast; [4]): 98% and 100%
Population Pyknosed Nuclei (%) (Fibroblast; [4]): 4% and 5%
Population Tubulin-Different-Phenotype (%) (Fibroblast; [4]): 24% and 13%
Total Cell Count (Fibroblast; [4]): 292 and 355
Population Apoptotic (%) (Fibroblast; [5]): 43% and 64%
Population Fragmented Nuclei (%) (Fibroblast; [5]): 14% and 12%
Population Healthy Nuclei (%) (Fibroblast; [5]): 75% and 80%
Population Hoechst High Intensity Objects (%) (Fibroblast; [5]): 0%
Population Membrane Permeable-Phenotype (%) (Fibroblast; [5]): 0% and 1%
Population Mitochondria Different-Phenotype (%) (Fibroblast; [5]): 0%
Population Mitotic Cells (%) (Fibroblast; [5]): 56% and 35%
Population Normal (%) (Fibroblast; [5]): 100%
Population Pyknosed Nuclei (%) (Fibroblast; [5]): 9% and 6%
Population Tubulin-Different-Phenotype (%) (Fibroblast; [5]): 8% and 1%
Total Cell Count (Fibroblast; [5]): 170 and 205
Population Apoptotic (%) (Fibroblast; [6]): 43% and 75%
Population Fragmented Nuclei (%) (Fibroblast; [6]): 27% and 30%
Population Healthy Nuclei (%) (Fibroblast; [6]): 66%
Population Hoechst High Intensity Objects (%) (Fibroblast; [6]): 0%
Population Membrane Permeable-Phenotype (%) (Fibroblast; [6]): 1% and 2%
Population Mitochondria Different-Phenotype (%) (Fibroblast; [6]): 0%
Population Mitotic Cells (%) (Fibroblast; [6]): 56% and 25%
Population Normal (%) (Fibroblast; [6]): 100% and 99%
Population Pyknosed Nuclei (%) (Fibroblast; [6]): 5% and 3%
Population Tubulin-Different-Phenotype (%) (Fibroblast; [6]): 29% and 12%
Total Cell Count (Fibroblast; [6]): 312 and 369
Population Apoptotic (%) (U2OS; [1]): 100% and 59%
Population Healthy Nuclei (%) (U2OS; [1]): 63% and 83%
Population Hoechst High Intensity Objects (%) (U2OS; [1]): 0%
Population Mitochondria Different-Phenotype (%) (U2OS; [1]): 8% and 2%
Population Normal (%) (U2OS; [1]): 100%
Population Pyknosed Nuclei (%) (U2OS; [1]): 10% and 11%
Population Tubulin-Different-Phenotype (%) (U2OS; [1]): 75% and 63%
Population Apoptotic (%) (U2OS; [2]): 88% and 56%
Population Healthy Nuclei (%) (U2OS; [2]): 39% and 74%
Population Hoechst High Intensity Objects (%) (U2OS; [2]): 0%
Population Mitochondria Different-Phenotype (%) (U2OS; [2]): 6% and 8%
Population Normal (%) (U2OS; [2]): 100%
Population Pyknosed Nuclei (%) (U2OS; [2]): 21% and 15%
Population Tubulin-Different-Phenotype (%) (U2OS; [2]): 25% and 32%
Population Apoptotic (%) (U2OS; [3]): 50% and 76%
Population Healthy Nuclei (%) (U2OS; [3]): 67% and 86%
Population Hoechst High Intensity Objects (%) (U2OS; [3]): 0%
Population Membrane Permeable-Phenotype (%) (U2OS; [3]): 0% and 2%
Population Mitochondria Different-Phenotype (%) (U2OS; [3]): 0%
Population Mitotic Cells (%) (U2OS; [3]): 50% and 24%
Population Normal (%) (U2OS; [3]): 100%
Population Pyknosed Nuclei (%) (U2OS; [3]): 10% and 8%
Population Tubulin-Different-Phenotype (%) (U2OS; [3]): 81% and 72%
Population Apoptotic (%) (U2OS; [4]): 87% and 64%
Population Fragmented Nuclei (%) (U2OS; [4]): 33% and 11%
Population Healthy Nuclei (%) (U2OS; [4]): 37% and 67%
Population Hoechst High Intensity Objects (%) (U2OS; [4]): 6% and 2%
Population Mitochondria Different-Phenotype (%) (U2OS; [4]): 20% and 9%
Population Mitotic Cells (%) (U2OS; [4]): 12% and 35%
Population Normal (%) (U2OS; [4]): 93% and 97%
Population Pyknosed Nuclei (%) (U2OS; [4]): 29% and 20%
Population Tubulin-Different-Phenotype (%) (U2OS; [4]): 60% and 44%
Population Apoptotic (%) (U2OS; [5]): 66% and 62%
Population Healthy Nuclei (%) (U2OS; [5]): 55% and 83%
Population Hoechst High Intensity Objects (%) (U2OS; [5]): 0%
Population Membrane Permeable-Phenotype (%) (U2OS; [5]): 2%
Population Mitochondria Different-Phenotype (%) (U2OS; [5]): 0%
Population Mitotic Cells (%) (U2OS; [5]): 33% and 37%
Population Normal (%) (U2OS; [5]): 100% and 99%
Population Pyknosed Nuclei (%) (U2OS; [5]): 28% and 12%
Population Tubulin-Different-Phenotype (%) (U2OS; [5]): 94% and 74%
Population Apoptotic (%) (U2OS; [6]): 100% and 85%
Population Fragmented Nuclei (%) (U2OS; [6]): 31% and 20%
Population Healthy Nuclei (%) (U2OS; [6]): 20% and 46%
Population Hoechst High Intensity Objects (%) (U2OS; [6]): 3% and 0%
Population Membrane Permeable-Phenotype (%) (U2OS; [6]): 16% and 7%
Population Mitochondria Different-Phenotype (%) (U2OS; [6]): 16% and 10%
Population Mitotic Cells (%) (U2OS; [6]): 0% and 14%
Population Normal (%) (U2OS; [6]): 96% and 99%
Population Pyknosed Nuclei (%) (U2OS; [6]): 48% and 33%
Population Tubulin-Different-Phenotype (%) (U2OS; [6]): 50% and 59%
